These compounds were tested against Sulfotransferase 1A1 (Rattus norvegicus, UniProt P17988) (assay: Ratio of kcat/Km determined for catalytic efficiency in sulfonation against AST IV).
Outline: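 Recombinant rat hepatic AST IV, expressed in E. coli and purified. Each reaction held 1.0 μg enzyme, 0.2 mM PAPS, 8.3 mM 2-mercaptoethanol, varying substrate and 0.25 M potassium phosphate at pH 7.0. Mixtures were preincubated 2 min at 37 °C, started with enzyme, run 10 min at 37 °C and stopped with methanol. Substrate-dependent PAP formation was read by HPLC and corrected with substrate-free controls. kcat is in min⁻¹ and apparent Km in M.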

Chain of Sulfotransferase 1A1 (P17988 whole entry): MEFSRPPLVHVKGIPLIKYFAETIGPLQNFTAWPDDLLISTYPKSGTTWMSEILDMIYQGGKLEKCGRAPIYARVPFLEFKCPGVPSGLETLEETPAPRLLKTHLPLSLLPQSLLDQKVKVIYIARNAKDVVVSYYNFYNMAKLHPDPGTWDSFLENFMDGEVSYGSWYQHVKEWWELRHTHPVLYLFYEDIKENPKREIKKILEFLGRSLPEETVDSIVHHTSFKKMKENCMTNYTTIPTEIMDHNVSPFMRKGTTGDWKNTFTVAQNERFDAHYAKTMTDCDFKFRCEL

Point of comparison: `CN[C@@H](C)C(O)c1ccccc1` (stereo partly drawn), Ratio 0.1. Against it:
- C[C@H](O)c1ccccc1 — higher, 4.6
- CCCCCCc1ccc(CO)cc1 — higher, 109
- CCCCCCCCCc1ccc(O)cc1 [4-NONYLPHENOL] — higher, 28.3
- CN[C@H](C)[C@H](O)c1ccccc1 — the same, 0.1
- CCCCCC[C@H](O)c1ccccc1 — higher, 8.8
- Oc1ccccc1 [PHENOL] — higher, 625
- OCc1ccc2ccccc2c1 — higher, 101
- CCCCCc1ccc(O)cc1 — higher, 784
- CCCc1ccc(O)cc1 — higher, 2410
- CCC[C@H](O)c1ccccc1 — higher, 0.8
- OCc1ccccc1 [BENZYL ALCOHOL] — higher, 20.7
- O=[N+]([O-])c1ccc(O)c(Cl)c1 — higher, 190
- O=[N+]([O-])c1ccc(CO)cc1 [PARANITROBENZYL ALCOHOL] — higher, 3.5
- Oc1ccc2ccccc2c1 [BETANAPHTHOL] — higher, 4790
- Oc1ccc(C23C[C@H]4C[C@@H](C2)C[C@@H](C3)C4)cc1 — higher, 1600
- OCc1cccc2ccccc12 — higher, 29.4
- Cc1ccc(CO)cc1 — higher, 28.7
- CC(=O)Nc1ccc(O)cc1 [ACETAMINOPHEN] — higher, 66.7
- Oc1ccc(-c2ccccc2)cc1 — higher, 79.1
- ONc1ccc(Cl)cc1 — higher, 45.6
- OCc1ccoc1 — higher, 0.4
- CC[C@H](O)c1ccccc1 — higher, 1.4
- CCc1ccc(O)cc1 — higher, 1390
- CCCN(O)c1ccccc1 — higher, 20.8
- CCCCCCCc1ccc(CO)cc1 — higher, 11
- CCCCC[C@H](O)c1ccccc1 — higher, 10.2
- C[C@@H](O)c1ccccc1 — higher, 0.4
- CCN(O)c1ccccc1 — higher, 14.2
- O=C(CBr)Nc1ccc(O)cc1 — higher, 146
- CCCCc1ccc(CO)cc1 — higher, 147
- ONc1ccccc1 — higher, 6.3
- CCCCCc1ccc(CO)cc1 — higher, 185
- OC1CCCc2ccccc21 (stereo not drawn) — higher, 32.4
- CCCCc1ccc(O)cc1 — higher, 2230
- CCCCCCCc1ccc(O)cc1 — higher, 73.4
- CCCC[C@H](O)c1ccccc1 — higher, 103
- OCc1c[nH]c2ccccc12 [INDOLE-3-CARBINOL] — higher, 38.9
- CC(C)[C@H](O)c1ccccc1 — higher, 0.2
- Cc1ccc(O)cc1 [p-CRESOL] — higher, 1080
- CN(O)c1ccccc1 — higher, 24.2
- CCCc1ccc(CO)cc1 — higher, 151
- COC(=O)[C@@H](N)Cc1ccc(O)cc1 [TYROSINE METHYL ESTER] — higher, 3

Reference: ChEMBL document CHEMBL1135676, “Comparative molecular field analysis of substrates for an aryl sulfotransferase based on catalytic mechanism and protein homology modeling” (J Med Chem, 2002)
